Paper PMC10319625 (PNAS Nexus, 2023)
Like-named read-outs stand apart in the source and are kept apart here.

How the values were obtained:
Ca9-22 = assay: Cell proliferation assay; format: cell-based, human; settings: Ca9-22, 48 h
[1] = format: in vivo, mouse; settings: day 10 of treatment, versus negative control
[2] = test system: liver and kidney of KSN/Slc nude mice; assay: Histopathological analysis of liver and kidney, tumor-free mice; format: in vivo, mouse; settings: 10 days treatment
Outline: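 Tumor-free KSN/Slc nude mice received saline, test compound or cisplatin for 10 days on the xenograft regimen. Liver and kidney sections were HE-stained for histopathology. Glomerulus area was measured (mean ± SD, n = 15 sections from 3 mice) and compared by one-way ANOVA with Tukey's test.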

[3] = test system: SAS cells xenograft tumors in KSN/Slc nude mice; assay: Mouse xenograft model, tumor volume; format: in vivo; settings: 3 µmol/kg cAQ-mBen or 30 µmol/kg CDDP, peritoneally every 2 days for 5 times
Outline: (§1)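 SAS cells were inoculated subcutaneously into KSN/Slc nude mice. From day 7 after inoculation (day 0), mice received saline, 3 µmol/kg test compound or 30 µmol/kg cisplatin intraperitoneally every 2 days, 5 times. Tumor volume and body weight were recorded at set points to day 10 (n = 9 control and test, n = 8 cisplatin). Statistics: two-way ANOVA with Tukey's test.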

[4] = Mouse xenograft model, body weight; format: in vivo; settings: 3 µmol/kg cAQ-mBen or 30 µmol/kg CDDP, every 2 days for 5 times
Outline: as §1

SAS cells [5] = assay: Annexin V/PI staining; format: cell-based, human; settings: 5 µM cAQ-mBen or 50 µM CDDP, 24 h
Outline: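 SAS cells were exposed for 24 h to 5 µM test compound or to 50 µM cisplatin (positive control), then stained with annexin V-FITC and propidium iodide. Positive cells are expressed as % of total cell number per field. Values are mean ± SD of total apoptotic cells (n = 5), compared by one-way ANOVA with Tukey's test.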

HeLa = assay: Cell proliferation assay; format: cell-based, human; settings: 48 h
[6] = test system: primary mouse bone marrow cells (BMCs); assay: Cell proliferation assay; format: cell-based; settings: BMC (normal cells), 48 h
SAS = assay: Cell proliferation assay; format: cell-based, human; settings: 48 h
SAS cells [7] = assay: Western blot analysis of caspase-3 and PARP-1 cleavages; format: cell-based, human; settings: 5 µM cAQ-mBen or 50 µM CDDP, 12 or 24 h
PANC-1 and MIA PaCa-2 = settings: human pancreatic cancer cell lines, cited from earlier work

N.N.[Cl][Pt][Cl] [CDDP, cis-diamminedichloroplatinum(II)]
IC50 (Ca9-22): 27700 nM | physiological indices of serum (BUN, UA, AST, ALT, CRE, and γ-GTP levels) [1]: substantial increase | cell arrangement and size of the glomerulus in the kidney [2]: significant condensation of the glomerulus area | increase in the tumor volume [3]: significantly suppressed | body weight of mice [4]: considerably reduced | Anx Alone(%), cells positive for annexin V, % of total cell count, Mean (SAS cells [5]): 24.0% | PI (%), cells positive for PI signal, % of total cell count, Mean (SAS cells [5]): 18.5% | IC50 (HeLa): 500 nM | IC50 [6]: 1300 nM | IC50 (SAS): 4300 nM | digestion of PARP-1 and caspase-3 (SAS cells [7]): observed in a time-dependent manner

O=C1c2ccc3c4c(c(NCCN5CCCC5)cc(c24)C(=O)N1CCCN1CCOCC1)C(=O)N(CCCN1CCOCC1)C3=O [CM03]
expression of hTERT (PANC-1 and MIA PaCa-2; after 6 h): remained downregulated

O=C1c2cc(-c3ccc(CN4CCCC4)cc3)c3c4c(cc(NCCN5CCCC5)c(c24)C(=O)N1CCCN1CCOCC1)C(=O)N(CCCN1CCOCC1)C3=O [SOP1812]
expression of hTERT (PANC-1 and MIA PaCa-2; after 24 h): remained downregulated
